Test results reported in ChEMBL document CHEMBL4689842, “EUbOPEN Chemogenomics Library wave 1” (2021).

Test system: Fibroblast
Test: Multiplex assay against human fibroblast
Assay type: toxicity, cell-based
Summary of the method: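 Hoechst33342, BioTracker Green Microtubule Cytoskeleton Dye, MitoTracker Red and Annexin V Alexa Fluor 680 were added to live cells at seeding, and imaging on a CQ1 microscope at 37°C and 5% CO2 followed compound addition. Gating by CellPathfinder machine learning separated cells into Hoechst high-intensity objects or normal cells, then normal cells into healthy, pyknosed or fragmented nuclei, then pyknosed cells into mitotic or apoptotic. Per cents of healthy-nucleus cells are reported for the tubulin, mitochondrial-mass and membrane-permeability phenotypes.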

[1] = 12 h, 1 µM, compound concentration 1 uM, replicate 1
[2] = 12 h, 1 µM, compound concentration 1 uM, replicate 2
[3] = 12 h, 10 µM, compound concentration 10 uM, replicate 1
[4] = 12 h, 10 µM, compound concentration 10 uM, replicate 2
[5] = 24 h, 1 µM, compound concentration 1 uM, replicate 1
[6] = 24 h, 1 µM, compound concentration 1 uM, replicate 2
[7] = 24 h, 10 µM, compound concentration 10 uM, replicate 1
[8] = 24 h, 10 µM, compound concentration 10 uM, replicate 2
[9] = 48 h, 1 µM, compound concentration 1 uM, replicate 1
[10] = 48 h, 1 µM, compound concentration 1 uM, replicate 2
[11] = 48 h, 10 µM, compound concentration 10 uM, replicate 1
[12] = 48 h, 10 µM, compound concentration 10 uM, replicate 2

COc1cc(-n2cnc3cc(-c4ccc(Cl)cc4)sc3c2=O)ccc1OCCN1CCCC1
Population Apoptotic (%) [1]: 52% | Population Fragmented Nuclei (%) [1]: 32% | Population Healthy Nuclei (%) [1]: 49% | Population Hoechst High Intensity Objects (%) [1]: 13% | Population Membrane Permeable-Phenotype (%) [1]: 23% | Population Mitochondria Different-Phenotype (%) [1]: 13% | Population Mitotic Cells (%) [1]: 47% | Population Normal (%) [1]: 86% | Population Pyknosed Nuclei (%) [1]: 18% | Population Tubulin-Different-Phenotype (%) [1]: 38% | Total Cell Count [1]: 121 | Population Apoptotic (%) [2]: 71% | Population Fragmented Nuclei (%) [2]: 11% | Population Healthy Nuclei (%) [2]: 77% | Population Hoechst High Intensity Objects (%) [2]: 16% | Population Membrane Permeable-Phenotype (%) [2]: 10% | Population Mitochondria Different-Phenotype (%) [2]: 44% | Population Mitotic Cells (%) [2]: 28% | Population Normal (%) [2]: 84% | Population Pyknosed Nuclei (%) [2]: 11% | Population Tubulin-Different-Phenotype (%) [2]: 34% | Total Cell Count [2]: 78 | Population Apoptotic (%) [3]: 62% | Population Fragmented Nuclei (%) [3]: 33% | Population Healthy Nuclei (%) [3]: 26% | Population Hoechst High Intensity Objects (%) [3]: 14% | Population Membrane Permeable-Phenotype (%) [3]: 21% | Population Mitochondria Different-Phenotype (%) [3]: 53% | Population Mitotic Cells (%) [3]: 37% | Population Normal (%) [3]: 85% | Population Pyknosed Nuclei (%) [3]: 40% | Population Tubulin-Different-Phenotype (%) [3]: 87% | Total Cell Count [3]: 141 | Population Apoptotic (%) [4]: 26% | Population Fragmented Nuclei (%) [4]: 22% | Population Healthy Nuclei (%) [4]: 57% | Population Hoechst High Intensity Objects (%) [4]: 8% | Population Membrane Permeable-Phenotype (%) [4]: 34% | Population Mitochondria Different-Phenotype (%) [4]: 93% | Population Mitotic Cells (%) [4]: 73% | Population Normal (%) [4]: 91% | Population Pyknosed Nuclei (%) [4]: 19% | Population Tubulin-Different-Phenotype (%) [4]: 97% | Total Cell Count [4]: 75 | Population Apoptotic (%) [5]: 38% | Population Fragmented Nuclei (%) [5]: 36% | Population Healthy Nuclei (%) [5]: 47% | Population Hoechst High Intensity Objects (%) [5]: 17% | Population Membrane Permeable-Phenotype (%) [5]: 17% | Population Mitochondria Different-Phenotype (%) [5]: 5% | Population Mitotic Cells (%) [5]: 61% | Population Normal (%) [5]: 82% | Population Pyknosed Nuclei (%) [5]: 15% | Population Tubulin-Different-Phenotype (%) [5]: 32% | Total Cell Count [5]: 142 | Population Apoptotic (%) [6]: 62% | Population Fragmented Nuclei (%) [6]: 16% | Population Healthy Nuclei (%) [6]: 71% | Population Hoechst High Intensity Objects (%) [6]: 10% | Population Membrane Permeable-Phenotype (%) [6]: 6% | Population Mitochondria Different-Phenotype (%) [6]: 25% | Population Mitotic Cells (%) [6]: 37% | Population Normal (%) [6]: 89% | Population Pyknosed Nuclei (%) [6]: 12% | Population Tubulin-Different-Phenotype (%) [6]: 21% | Total Cell Count [6]: 83 | Population Apoptotic (%) [7]: 92% | Population Fragmented Nuclei (%) [7]: 32% | Population Healthy Nuclei (%) [7]: 15% | Population Hoechst High Intensity Objects (%) [7]: 16% | Population Membrane Permeable-Phenotype (%) [7]: 25% | Population Mitochondria Different-Phenotype (%) [7]: 43% | Population Mitotic Cells (%) [7]: 7% | Population Normal (%) [7]: 83% | Population Pyknosed Nuclei (%) [7]: 51% | Population Tubulin-Different-Phenotype (%) [7]: 93% | Total Cell Count [7]: 125 | Population Apoptotic (%) [8]: 47% | Population Fragmented Nuclei (%) [8]: 24% | Population Healthy Nuclei (%) [8]: 52% | Population Hoechst High Intensity Objects (%) [8]: 14% | Population Membrane Permeable-Phenotype (%) [8]: 42% | Population Mitochondria Different-Phenotype (%) [8]: 89% | Population Mitotic Cells (%) [8]: 52% | Population Normal (%) [8]: 85% | Population Pyknosed Nuclei (%) [8]: 23% | Population Tubulin-Different-Phenotype (%) [8]: 81% | Total Cell Count [8]: 74 | Population Apoptotic (%) [9]: 81% | Population Fragmented Nuclei (%) [9]: 39% | Population Healthy Nuclei (%) [9]: 48% | Population Hoechst High Intensity Objects (%) [9]: 18% | Population Membrane Permeable-Phenotype (%) [9]: 9% | Population Mitochondria Different-Phenotype (%) [9]: 4% | Population Mitotic Cells (%) [9]: 18% | Population Normal (%) [9]: 81% | Population Pyknosed Nuclei (%) [9]: 11% | Population Tubulin-Different-Phenotype (%) [9]: 22% | Total Cell Count [9]: 166 | Population Apoptotic (%) [10]: 33% | Population Fragmented Nuclei (%) [10]: 36% | Population Healthy Nuclei (%) [10]: 61% | Population Hoechst High Intensity Objects (%) [10]: 15% | Population Membrane Permeable-Phenotype (%) [10]: 16% | Population Mitochondria Different-Phenotype (%) [10]: 3% | Population Mitotic Cells (%) [10]: 66% | Population Normal (%) [10]: 84% | Population Pyknosed Nuclei (%) [10]: 2% | Population Tubulin-Different-Phenotype (%) [10]: 51% | Total Cell Count [10]: 160 | Population Apoptotic (%) [11]: 93% | Population Fragmented Nuclei (%) [11]: 52% | Population Healthy Nuclei (%) [11]: 26% | Population Hoechst High Intensity Objects (%) [11]: 37% | Population Membrane Permeable-Phenotype (%) [11]: 23% | Population Mitochondria Different-Phenotype (%) [11]: 47% | Population Mitotic Cells (%) [11]: 6% | Population Normal (%) [11]: 62% | Population Pyknosed Nuclei (%) [11]: 20% | Population Tubulin-Different-Phenotype (%) [11]: 85% | Total Cell Count [11]: 124 | Population Apoptotic (%) [12]: 63% | Population Fragmented Nuclei (%) [12]: 36% | Population Healthy Nuclei (%) [12]: 53% | Population Hoechst High Intensity Objects (%) [12]: 32% | Population Mitochondria Different-Phenotype (%) [12]: 30% | Population Mitotic Cells (%) [12]: 36% | Population Normal (%) [12]: 67% | Population Pyknosed Nuclei (%) [12]: 9% | Total Cell Count [12]: 167
